From PubChem BioAssay
Most compounds without a hit are left out; they make up all but 2.2% or so of the library.
IMP-1 inh: blocks Pseudomonas aeruginosa IMP-1 metallo-beta-lactamase; 290,000 tested, 0.45% active; purified IMP-1, nitrocefin hydrolysis, epi-absorbance fluorescence; inhibition, % at 5.6 µM;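 active = inhibition above the mean plus 3 SD of all compounds in the same screening run, cut at about 4.5% in these data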
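Assay system: purified recombinant IMP-1 beta-lactamase. Input: IMP-1 0.2 nM before substrate addition. Buffer or medium: Zinc- and detergent-supplemented HEPES buffer, pH 7.1. Schedule: 25 °C, 15 min preincubation, 25 min reaction. Signal: Epi-absorbance fluorescence, 480 nm excitation, 530 nm emission. Evaluation: percent inhibition from optical density relative to buffer-blank wells.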
EBV gp42 block: inhibitors of Epstein-Barr virus glycoprotein 42. Fluorescence polarization binding assay, mP read-out. Q1HVG2. 220,000 tested, 0.42% active. inhibition, % (tested at 21.74 µM); in the data active = inhibition above about 50%
Target sequence (Q1HVG2 whole entry, looked up): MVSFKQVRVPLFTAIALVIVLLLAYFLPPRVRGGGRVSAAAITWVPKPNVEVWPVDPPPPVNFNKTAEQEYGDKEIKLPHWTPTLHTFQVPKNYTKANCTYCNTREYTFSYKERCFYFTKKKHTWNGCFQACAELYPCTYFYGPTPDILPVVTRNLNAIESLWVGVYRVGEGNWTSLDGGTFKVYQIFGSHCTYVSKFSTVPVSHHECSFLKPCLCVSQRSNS
MEX-5 binding: C. elegans MEX-5 TCR-2 RNA binding activity | Q9XUB2 | MEX-5/FITC-TCR2 RNA binding, fluorescence polarization; active compounds read low | activity score (negative = inhibition of binding), % at 10 µM | 300,000 tested, 0.38% active | AID 1832;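 active = inhibition past about -25% in most replicates, and total fluorescence under double the plate's negative control median, limit read from the data; inconclusive = replicates evenly split on the limit, or fluorescence at least double controls; inactive = too little inhibition in most replicates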
GLD-1 TGE inh: GLD-1-TGE RNA interaction inhibition (C. elegans). Q17339. purified GLD-1 + fluorescein TGE RNA, fluorescence polarization. inhibition, % at 5.96 µM. 320,000 tested, 0.44% active;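 active = percent inhibition above a per-plate cutoff, the plate mean of test compounds plus 3 SD, cut at about 30% in these data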
Target sequence (Q17339 whole entry, looked up): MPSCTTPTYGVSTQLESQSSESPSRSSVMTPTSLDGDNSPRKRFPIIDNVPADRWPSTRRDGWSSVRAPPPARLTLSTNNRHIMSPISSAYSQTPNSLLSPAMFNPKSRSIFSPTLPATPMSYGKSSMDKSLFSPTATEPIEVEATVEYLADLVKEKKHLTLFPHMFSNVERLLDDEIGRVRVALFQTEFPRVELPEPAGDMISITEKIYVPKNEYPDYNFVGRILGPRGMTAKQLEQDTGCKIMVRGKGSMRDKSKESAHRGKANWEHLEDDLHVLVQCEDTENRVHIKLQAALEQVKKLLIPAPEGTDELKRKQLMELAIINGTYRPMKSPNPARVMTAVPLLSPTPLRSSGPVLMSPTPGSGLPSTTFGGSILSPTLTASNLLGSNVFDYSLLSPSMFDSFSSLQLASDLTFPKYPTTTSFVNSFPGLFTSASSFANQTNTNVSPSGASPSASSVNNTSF
Bcl-xL primary: blocks human Bcl-xL binding to Bim BH3 peptide; GST-Bcl-xL / FITC-Bim BH3 peptide fluorescence polarization; Q07817; inhibition, % at 10.9 µM; 320,000 tested, 0.7% active;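 active = inhibition above the mean of all tested compounds plus 3 SD, cutoff set per campaign, cut at about 30% in these data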;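 also: inhibitors lower millipolarization by displacing the labeled peptide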
VIM-2 inh: blocks Pseudomonas aeruginosa VIM-2 metallo-beta-lactamase; inhibition, % at 5.6 µM; 290,000 tested, 0.89% active; purified VIM-2, nitrocefin hydrolysis, epi-absorbance fluorescence; AID 1527;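 active = inhibition above the mean of all tested compounds plus 3 SD, cutoff set per screening run, cut at about 7.5% in these data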;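 also: red hydrolysis product quenches plate fluorescence so inhibitors raise well fluorescence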
Of the large screens only hits and unclear results are named; the others gave an inactive call.

Cc1ccc(-c2nc3c(Cl)cc(Cl)cc3c(=O)n2O)cc1	none (no result: EBV gp42 block)
Cc1cc2ncn(S(=O)(=O)N3CCCCC3)c2cc1C	none
O=C1C2CC=C(Cl)CC2C(=O)N1CC1OCCc2ccccc21 (stereo not drawn)	none
COc1ccc(N2COC3c4cccc5cccc(c45)C32)cc1 (stereo not drawn)	IMP-1 inh 4.7
O=C(O)COc1ccc(Br)cc1/C=C1/SC(=O)N(CC(=O)N2CCCC2)C1=O	IMP-1 inh 42.8
COc1cc(/C=C\C(=O)O)cc(S(=O)(=O)N2CCCCCC2)c1OC	none (no result: EBV gp42 block, GLD-1 TGE inh, Bcl-xL primary)
O=C(COc1ccc(F)cc1Cl)NC1CCCCCC1	none (no result: IMP-1 inh, EBV gp42 block, MEX-5 binding, VIM-2 inh)
O=c1[nH]c2ccccc2nc1/C=C(\O)c1cccs1	Bcl-xL primary 81.3
Cc1cc(Cl)ccc1OCC(=O)Nc1cccnc1	none (no result: EBV gp42 block)
Cc1ccc(N2C(=O)c3cccc4c(N5CCN(C)CC5)ccc(c34)C2=O)c2cccnc12	EBV gp42 block 159.3, MEX-5 binding -58.3, GLD-1 TGE inh 137.4, Bcl-xL primary active
CC(C)n1c(=N)c(C(=O)NCCc2ccccc2)cc2c(=O)n3ccccc3nc21	none
CCn1c(=NC(=O)c2ccc(N3C(=O)CCC3=O)cc2)sc2c(OC)ccc(OC)c21	none
CCCc1cc(=O)oc2c(C)c(OCC(=O)N3C[C@H]4C[C@@H](C3)c3cccc(=O)n3C4)ccc12	none (no result: EBV gp42 block)
CCOC(=O)C1CCN(c2cc3c(cc2NC(=O)c2ccccc2F)n(C)c(=O)n3C)CC1	IMP-1 inh 18 (no result: EBV gp42 block)
CC(C)(C)c1cc[n+](C2=C([O-])c3ccccc3C(=O)/C2=N\S(=O)(=O)c2cccs2)cc1	IMP-1 inh 7.0
CCn1cc(CCCC(=O)NCc2cccc(OC)c2)c2ccccc21	none (no result: EBV gp42 block, GLD-1 TGE inh, Bcl-xL primary)
Cc1cc(C(=O)COC(=O)C2=NNC(=O)CC2)c(C)n1-c1ccc(OC(F)F)cc1	none
CC(C)(C)OC(=O)NC(Cc1ccccc1)C(=O)N1CCC(C(=O)NCC(=O)Nc2ccc(F)cc2)CC1 (stereo not drawn)	MEX-5 binding -57, GLD-1 TGE inh 57, Bcl-xL primary 105 (no result: EBV gp42 block)
Cc1nc(Cl)c(N=Cc2cccc([N+](=O)[O-])c2)c(Cl)n1	none (no result: EBV gp42 block)
COc1ccccc1N1C(=O)C(Cl)=C(Nc2ccccc2O)C1=O	MEX-5 binding -29 (no result: GLD-1 TGE inh, Bcl-xL primary)
CC1=NN(C(N)=S)C(=O)C1N=Nc1c(Cl)cc([N+](=O)[O-])cc1Cl (stereo not drawn)	MEX-5 binding -31 (no result: EBV gp42 block)
CN1C(=O)/C(=C/c2ccc3c(c2)OCO3)N=C1c1ccccc1	MEX-5 binding -33
Cc1c(/C(O)=C2/C(=O)C(=O)N(CCN3CCOCC3)C2c2cccs2)cnn1-c1ccccc1 (stereo not drawn)	IMP-1 inh 6.1
O=C(O)[C@H](Cc1ccccc1)N1C(=O)c2c(Cl)c(Cl)c(Cl)c(Cl)c2C1=O	VIM-2 inh 8.5 (no result: EBV gp42 block)
Cc1ccc(NC(=O)Cn2cncc2-c2ccc([N+](=O)[O-])cc2)cc1C	IMP-1 inh 12
Cc1ccc(Nc2nc(=O)c3cc([N+](=O)[O-])ccc3s2)cc1	none
CSc1ccccc1NC(=O)CN(C)C(=O)COc1cccc2cccnc12	none (no result: IMP-1 inh, EBV gp42 block, MEX-5 binding, Bcl-xL primary, VIM-2 inh)
Cc1ccc(NC(=O)/C(C#N)=C(\N)C(Cl)(Cl)Cl)nc1	EBV gp42 block 137, MEX-5 binding inconclusive, GLD-1 TGE inh 43, Bcl-xL primary 72
O=c1oc2ccccc2nc1/C=C(\O)c1ccc(Br)cc1	EBV gp42 block 63.9
CC(=O)N(C)c1ccc(N=NC2C(=O)N(C(N)=S)N=C2C)cc1 (stereo not drawn)	MEX-5 binding -26 (no result: EBV gp42 block)
CC1=NN(C(N)=S)C(=O)C1N=Nc1ccc(S(N)(=O)=O)cc1 (stereo not drawn)	MEX-5 binding -69 (no result: EBV gp42 block)
Cc1ccc(CNC(=O)c2cccc3c2C(=O)c2ccc(N4CCCCC4)cc2S3(=O)=O)cc1	GLD-1 TGE inh 71 (no result: IMP-1 inh, EBV gp42 block, MEX-5 binding, VIM-2 inh)
CCn1c(=N)c(C(N)=O)cc2c(=O)n3cccc(C)c3nc21	VIM-2 inh 7.9 (no result: EBV gp42 block, MEX-5 binding, GLD-1 TGE inh, Bcl-xL primary)
COCCN1CC(CNC(=O)c2cc(COc3ccccc3SC)on2)CC1=O (stereo not drawn)	none (no result: EBV gp42 block)
N#CCCN(C(=O)COC(=O)CCc1c[nH]c2ccccc12)c1ccccc1	none (no result: IMP-1 inh, EBV gp42 block, VIM-2 inh)
COCc1ccc(C(=O)N2CCCC(CNC(=O)c3ccc(F)cc3)C2)o1 (stereo not drawn)	none (no result: EBV gp42 block)
CCOC(=O)Cn1nc(Cc2ccccc2)c2ccccc2c1=O	none
Cc1nc2ccccc2c(=O)n1/N=C/c1ccc(O)c(O)c1O	MEX-5 binding -52 (no result: EBV gp42 block)
O=C(CC1C(=O)NCCN1Cc1ccccn1)NCCc1ccccc1F (stereo not drawn)	Bcl-xL primary 30 (no result: EBV gp42 block)
CCOc1ccccc1NC1=C(Cl)C(=O)N(c2ccc(OC)cc2)C1=O	none
Cc1cc(NC(=O)CN2CCN(Cc3ccccc3)CC2)nc2c1c(=O)oc1ccccc12	VIM-2 inh 8.3
O=C(COc1cc2oc(=O)c3c(c2cc1Cl)CCC3)N1C[C@H]2C[C@@H](C1)c1cccc(=O)n1C2	VIM-2 inh 11.4 (no result: EBV gp42 block)
CC1CCCCN1CCNC(=O)CN1C(=O)CSc2ccc(S(=O)(=O)N3CCCCC3)cc21 (stereo not drawn)	none (no result: EBV gp42 block)
COc1cc(N)ccc1NC(=O)c1cc2ccccc2o1	IMP-1 inh 7.5 (no result: EBV gp42 block)
CCN(CC)CCNC(=O)c1c(C)n(-c2ccccc2)c2cc(Br)c(OC)cc12	VIM-2 inh 8.0
Cc1cc(C(=O)COC(=O)c2ccc3c(c2)OCO3)c(C)n1CC1CCCO1 (stereo not drawn)	none
COCCN1CN(S(=O)(=O)c2cccc(Cl)c2)c2nc3ccccc3nc21	none (no result: EBV gp42 block)
Cc1cc(C)n2[nH]c(=O)c(N=Nc3ccccc3)c2n1	none
Cc1ccccc1C(=O)Nc1ccc(S(=O)(=O)N2CCCC2)cc1	none (no result: EBV gp42 block)
N#Cc1ccccc1OCC(=O)NNC(=O)CNC(=O)c1ccc(Br)o1	none (no result: IMP-1 inh, EBV gp42 block, MEX-5 binding, Bcl-xL primary, VIM-2 inh)
CC(C)(C)OC(=O)NCC(=O)NNC(=O)C(C(=O)OCc1ccccc1)c1ccccc1 (stereo not drawn)	none (no result: IMP-1 inh, EBV gp42 block, MEX-5 binding, Bcl-xL primary, VIM-2 inh)
O=C1C=C(NNC(=O)c2cccnc2)CC(c2ccco2)C1 (stereo not drawn)	GLD-1 TGE inh 120, Bcl-xL primary 49
Cc1[nH][nH]c(=O)c1[C@@H](c1ccccc1[N+](=O)[O-])C(C#N)C#N	none
O=C1C2CC=C(Cl)CC2C(=O)N1CN(Cc1ccco1)CN1C(=O)C2CC=C(Cl)CC2C1=O (stereo not drawn)	GLD-1 TGE inh 44, Bcl-xL primary 45
c1ccc2c(c1)Cc1cc3ccccc3nc1-2	none (no result: EBV gp42 block)
CCC(Oc1ccccc1)C(=O)Nc1cc(C)on1 (stereo not drawn)	none
C=C(C)COc1cc2oc(=O)c(CC(=O)N3C[C@H]4C[C@@H](C3)c3cccc(=O)n3C4)c(C)c2cc1Cl	none (no result: EBV gp42 block)
Cn1c(=O)c2[nH]c(CN3CCN(Cc4ccccc4)CC3)nc2n(C)c1=O	none
O=[N+]([O-])c1cc(S(=O)(=O)N2CCOCC2)ccc1N1CCCC1	none
Cc1c(OCC(=O)N2C[C@H]3C[C@@H](C2)c2cccc(=O)n2C3)ccc2c3c(c(=O)oc12)CCC3	VIM-2 inh 11.7 (no result: EBV gp42 block)
CCOC(=O)C1=C(C)OC(N)=C(C#N)C1c1cc2cc(C)ccc2nc1N1CCCCC1 (stereo not drawn)	Bcl-xL primary 32.8
CSC1=NSC2=NC(=O)/C(=C/c3coc4ccccc4c3=O)C(=N)N12	EBV gp42 block 74, Bcl-xL primary 44 (no result: MEX-5 binding)
CS(=O)(=O)N1CCN(c2ccccc2NC(=O)Nc2cccc(Cl)c2)CC1	none (no result: EBV gp42 block)
O=C(NCCc1cn2ccsc2n1)C1CCCCC1	none
CC1=NN(C(N)=S)C(=O)C1N=Nc1c(C)cc(C)cc1C (stereo not drawn)	none
O=Cc1cn(CC(=O)N2CCCCC2)c2ccccc12	none
CCCCNCc1cc2ccccc2o1	none
